{
  "source": "paper PMC12709667",
  "about": "(Journal of Clinical Pharmacology, 2025)",
  "key": {"[1]": {"test": "In vitro blood/plasma partitioning", "type": "in vitro ADME", "settings": "human, whole blood", "how_it_was_run": "(§1)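 Test compound was added to rat, monkey or human whole blood and incubated, then centrifuged to obtain plasma. The plasma concentration was measured by LC-MS. It was compared with the concentration in directly spiked plasma of the same species.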"}, "[2]": {"test": "In vitro blood/plasma partitioning", "type": "in vitro ADME", "settings": "rat, whole blood", "how_it_was_run": "as §1"}, "CYP2C8 [3]": {"target": "T1, CYP2C8 (Homo sapiens, UniProt P10632)", "T1 sequence (P10632 1-490)": "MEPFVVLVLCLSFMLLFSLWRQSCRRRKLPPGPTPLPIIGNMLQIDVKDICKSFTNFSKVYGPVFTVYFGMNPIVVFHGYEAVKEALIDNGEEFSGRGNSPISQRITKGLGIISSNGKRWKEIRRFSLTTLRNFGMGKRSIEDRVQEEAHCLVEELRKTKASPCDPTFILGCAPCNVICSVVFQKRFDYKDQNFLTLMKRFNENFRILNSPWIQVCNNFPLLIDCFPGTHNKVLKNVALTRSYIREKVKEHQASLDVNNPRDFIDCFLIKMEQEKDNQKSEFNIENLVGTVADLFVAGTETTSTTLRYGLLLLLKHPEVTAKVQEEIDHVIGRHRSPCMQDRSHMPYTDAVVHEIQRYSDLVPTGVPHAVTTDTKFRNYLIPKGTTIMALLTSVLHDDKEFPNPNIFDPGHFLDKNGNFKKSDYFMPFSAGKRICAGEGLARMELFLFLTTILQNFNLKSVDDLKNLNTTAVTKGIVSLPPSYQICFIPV", "test": "Cytochrome P450 inhibition", "type": "in vitro ADME"}, "CYP2C9": {"target": "CYP2C9 (Homo sapiens, UniProt P11712)", "sequence (P11712 whole entry)": "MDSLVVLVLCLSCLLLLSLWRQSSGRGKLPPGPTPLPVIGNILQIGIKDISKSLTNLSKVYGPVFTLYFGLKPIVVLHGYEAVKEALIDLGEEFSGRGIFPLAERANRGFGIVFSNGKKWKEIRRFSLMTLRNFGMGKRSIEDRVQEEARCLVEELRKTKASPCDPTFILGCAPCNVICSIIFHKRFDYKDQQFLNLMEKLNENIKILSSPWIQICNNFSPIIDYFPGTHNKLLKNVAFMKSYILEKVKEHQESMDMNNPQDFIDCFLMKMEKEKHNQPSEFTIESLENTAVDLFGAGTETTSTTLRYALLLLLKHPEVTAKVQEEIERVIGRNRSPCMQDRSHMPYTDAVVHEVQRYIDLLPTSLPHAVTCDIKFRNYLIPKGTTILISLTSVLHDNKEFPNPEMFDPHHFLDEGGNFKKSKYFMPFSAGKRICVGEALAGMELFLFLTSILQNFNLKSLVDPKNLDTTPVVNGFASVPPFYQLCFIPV", "test": "Cytochrome P450 inhibition", "type": "in vitro ADME"}, "CYP2C19": {"target": "CYP2C19 (Homo sapiens, UniProt P33261)", "sequence (P33261 whole entry)": "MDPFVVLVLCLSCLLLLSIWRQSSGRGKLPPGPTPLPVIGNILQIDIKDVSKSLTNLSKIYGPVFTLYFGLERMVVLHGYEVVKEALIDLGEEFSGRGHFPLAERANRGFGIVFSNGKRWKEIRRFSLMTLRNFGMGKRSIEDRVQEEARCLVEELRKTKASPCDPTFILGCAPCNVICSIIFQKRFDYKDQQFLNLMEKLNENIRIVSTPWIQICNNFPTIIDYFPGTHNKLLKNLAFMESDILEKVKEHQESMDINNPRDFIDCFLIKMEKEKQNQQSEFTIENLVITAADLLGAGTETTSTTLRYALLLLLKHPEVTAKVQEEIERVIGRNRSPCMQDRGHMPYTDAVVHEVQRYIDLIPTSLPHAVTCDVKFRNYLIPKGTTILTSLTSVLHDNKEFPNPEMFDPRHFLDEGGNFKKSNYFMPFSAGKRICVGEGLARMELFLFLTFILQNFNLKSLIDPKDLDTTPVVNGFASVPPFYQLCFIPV", "test": "Cytochrome P450 inhibition", "type": "in vitro ADME"}, "CYP1A2": {"test_system": "CYP1A2", "type": "in vitro ADME, human", "settings": "up to 10 µM, three donors"}, "UGT1A1": {"target": "T2, UGT1A1 (Homo sapiens, UniProt P22309)", "T2 sequence (P22309 26-533)": "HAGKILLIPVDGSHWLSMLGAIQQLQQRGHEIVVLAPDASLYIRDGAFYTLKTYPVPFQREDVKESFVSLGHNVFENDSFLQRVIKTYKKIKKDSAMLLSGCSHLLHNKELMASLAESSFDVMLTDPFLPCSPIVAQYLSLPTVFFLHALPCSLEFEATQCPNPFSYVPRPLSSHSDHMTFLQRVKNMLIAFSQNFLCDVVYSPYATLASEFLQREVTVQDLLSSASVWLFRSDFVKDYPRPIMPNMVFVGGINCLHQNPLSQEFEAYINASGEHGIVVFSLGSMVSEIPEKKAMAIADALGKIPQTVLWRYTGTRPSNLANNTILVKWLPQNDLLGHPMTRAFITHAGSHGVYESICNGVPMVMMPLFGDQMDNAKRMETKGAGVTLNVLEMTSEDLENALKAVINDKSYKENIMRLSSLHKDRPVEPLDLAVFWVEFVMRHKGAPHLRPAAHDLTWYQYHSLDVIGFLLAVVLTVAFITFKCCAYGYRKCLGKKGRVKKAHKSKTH", "test": "Phase 2 enzyme inhibition", "type": "in vitro ADME"}, "MDR1/P-gp": {"target": "MDR1/P-gp (Homo sapiens, UniProt P08183)", "sequence (P08183 whole entry)": "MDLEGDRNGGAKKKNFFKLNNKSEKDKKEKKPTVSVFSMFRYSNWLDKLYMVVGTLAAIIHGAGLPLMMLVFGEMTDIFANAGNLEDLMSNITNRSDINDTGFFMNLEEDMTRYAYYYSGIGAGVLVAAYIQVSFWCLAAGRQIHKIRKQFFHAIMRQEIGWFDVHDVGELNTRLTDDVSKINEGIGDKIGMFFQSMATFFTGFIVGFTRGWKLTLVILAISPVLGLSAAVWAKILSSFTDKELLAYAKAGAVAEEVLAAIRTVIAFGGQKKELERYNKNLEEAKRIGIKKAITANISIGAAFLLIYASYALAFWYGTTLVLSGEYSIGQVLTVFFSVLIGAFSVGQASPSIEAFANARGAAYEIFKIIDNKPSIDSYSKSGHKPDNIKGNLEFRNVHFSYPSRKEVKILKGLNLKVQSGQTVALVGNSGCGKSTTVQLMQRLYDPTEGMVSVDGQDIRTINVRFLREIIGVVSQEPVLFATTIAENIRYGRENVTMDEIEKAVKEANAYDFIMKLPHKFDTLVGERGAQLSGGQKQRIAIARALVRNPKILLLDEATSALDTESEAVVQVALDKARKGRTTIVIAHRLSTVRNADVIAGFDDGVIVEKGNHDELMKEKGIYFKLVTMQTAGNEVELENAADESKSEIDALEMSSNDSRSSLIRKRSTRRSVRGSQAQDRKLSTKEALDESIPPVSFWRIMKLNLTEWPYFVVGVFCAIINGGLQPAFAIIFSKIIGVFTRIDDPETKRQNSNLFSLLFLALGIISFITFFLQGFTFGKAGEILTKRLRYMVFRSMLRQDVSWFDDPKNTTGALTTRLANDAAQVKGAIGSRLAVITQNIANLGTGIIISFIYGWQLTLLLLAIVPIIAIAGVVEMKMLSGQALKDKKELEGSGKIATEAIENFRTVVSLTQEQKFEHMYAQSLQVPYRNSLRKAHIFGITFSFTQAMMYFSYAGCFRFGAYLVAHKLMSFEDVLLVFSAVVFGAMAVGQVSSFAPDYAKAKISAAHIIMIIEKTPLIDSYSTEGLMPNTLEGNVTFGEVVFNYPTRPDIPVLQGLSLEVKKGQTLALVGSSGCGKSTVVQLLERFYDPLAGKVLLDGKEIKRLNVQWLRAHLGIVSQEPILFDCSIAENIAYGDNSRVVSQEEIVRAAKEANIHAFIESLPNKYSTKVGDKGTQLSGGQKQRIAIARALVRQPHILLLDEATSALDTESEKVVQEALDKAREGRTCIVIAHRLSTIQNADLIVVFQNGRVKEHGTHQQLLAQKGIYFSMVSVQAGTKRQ", "test": "Transporter substrate assessment", "type": "in vitro ADME"}, "OATP1B3": {"target": "T3, OATP1B3 (Homo sapiens, UniProt Q9NPD5)", "T3 sequence (Q9NPD5 1-702)": "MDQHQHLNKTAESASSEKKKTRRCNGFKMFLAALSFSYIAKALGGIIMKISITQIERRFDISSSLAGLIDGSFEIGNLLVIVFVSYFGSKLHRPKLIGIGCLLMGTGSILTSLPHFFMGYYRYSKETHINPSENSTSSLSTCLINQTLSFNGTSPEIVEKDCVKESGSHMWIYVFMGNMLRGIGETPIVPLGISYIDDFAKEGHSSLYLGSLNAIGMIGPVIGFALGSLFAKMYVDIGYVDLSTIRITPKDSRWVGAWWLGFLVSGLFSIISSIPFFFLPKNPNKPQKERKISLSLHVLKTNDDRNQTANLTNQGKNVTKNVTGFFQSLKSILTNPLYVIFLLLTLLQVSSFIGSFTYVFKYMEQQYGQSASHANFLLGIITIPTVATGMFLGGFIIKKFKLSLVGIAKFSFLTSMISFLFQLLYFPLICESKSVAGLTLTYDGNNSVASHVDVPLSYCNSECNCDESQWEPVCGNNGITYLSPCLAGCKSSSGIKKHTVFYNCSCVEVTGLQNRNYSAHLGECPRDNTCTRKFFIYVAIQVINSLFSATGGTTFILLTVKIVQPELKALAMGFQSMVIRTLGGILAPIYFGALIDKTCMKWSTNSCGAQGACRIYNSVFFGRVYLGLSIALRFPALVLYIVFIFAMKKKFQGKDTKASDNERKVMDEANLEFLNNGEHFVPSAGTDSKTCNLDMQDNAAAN", "test": "Transporter substrate assessment", "type": "in vitro ADME"}, "[4]": {"test": "[14C] metabolism and excretion study in cynomolgus monkeys", "type": "in vivo, cynomolgus monkey", "settings": "for whole blood‐to‐plasma ratio of total radioactivity: based on AUC0‐last; for recovery of radioactivity: by 168 h postdose", "how_it_was_run": "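Male and female cynomolgus monkeys received one oral-gavage dose of 80 mg/kg (2 MBq/kg) [14C]-labelled test compound. Blood, urine and faeces were collected at set times up to 168 h for total radioactivity. Metabolites were profiled by high-resolution LC-MS with online fraction collection and offline counting. The blood:plasma ratio was based on AUC0-last.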"}, "Human [14C] ADME study": {"test": "Human [14C] ADME study", "type": "in vivo"}, "DDI perpetrator study": {"test": "DDI perpetrator study", "type": "in vivo", "settings": "human, plasma, oral, 400 mg"}, "CYP2C8 [5]": {"target": "T1, CYP2C8", "test": "DDI perpetrator study: repaglinide probe", "type": "in vivo", "settings": "miricorilant 400 mg once daily as perpetrator"}, "[6]": {"test": "28-day Good Laboratory Practice toxicology study", "type": "in vivo, mouse", "settings": "mice"}, "28-day toxicology study": {"test": "28-day toxicology study", "type": "in vivo, monkey", "settings": "monkeys"}},
  "note": "“And” between values parts separate entries of the source, which are not always exact repeats. Identical values can stand only once.",
  "data": [
    {"smiles": "O=c1[nH]c(=O)c(Cc2cccc(C(F)(F)F)c2)c([C@H]2CC[C@H](c3ccccc3)CC2)[nH]1", "note": "[miricorilant]", "values": [
      {"measurement": "blood plasma ratio", "setting": "[1]", "result": 1.14},
      {"measurement": "blood plasma ratio", "setting": "[2]", "result": 0.84},
      {"measurement": "IC50", "setting": "CYP2C8 [3]", "result": 7.5, "unit": "µM"},
      {"measurement": "time dependence of CYP2C8 inhibition", "setting": "CYP2C8 [3]", "result": "not time dependent"},
      {"measurement": "IC50", "setting": "CYP2C9", "result": 7.7, "unit": "µM"},
      {"measurement": "time dependence of CYP2C9 inhibition", "setting": "CYP2C9", "result": "not time dependent"},
      {"measurement": "inhibition of CYP2C19", "setting": "CYP2C19", "result": "No inhibition"},
      {"measurement": "induction of CYP1A2", "setting": "CYP1A2", "result": "no induction"},
      {"measurement": "IC50", "setting": "UGT1A1", "result": 1.4, "unit": "µM"},
      {"measurement": "Substrate of MDR1/P-gp", "setting": "MDR1/P-gp", "result": "not a substrate"},
      {"measurement": "Substrate of OATP1B3", "setting": "OATP1B3", "result": "not a substrate"},
      {"measurement": "elimination in urine", "setting": "[4]; female monkeys", "result": "0.74 ± 0.11", "unit": "%"},
      {"measurement": "fecal elimination", "setting": "[4]; female monkeys", "result": "78.51 ± 8.77", "unit": "%"},
      {"measurement": "time at which plasma radioactivity was below the limit of detection", "setting": "[4]; female monkeys", "result": 96, "unit": "h"},
      {"measurement": "whole blood‐to‐plasma ratio of total radioactivity", "setting": "[4]; female monkeys", "result": 0.66},
      {"measurement": "recovery of radioactivity", "setting": "[4]; female monkeys", "result": "88.08 ± 4.03", "unit": "%"},
      {"measurement": "elimination in urine", "setting": "[4]; male monkeys", "result": "0.96 ± 0.08", "unit": "%"},
      {"measurement": "fecal elimination", "setting": "[4]; male monkeys", "result": "72.2 ± 11.20", "unit": "%"},
      {"measurement": "time at which plasma radioactivity was below the limit of detection", "setting": "[4]; male monkeys", "result": 144, "unit": "h"},
      {"measurement": "whole blood‐to‐plasma ratio of total radioactivity", "setting": "[4]; male monkeys", "result": 0.75},
      {"measurement": "recovery of radioactivity", "setting": "[4]; male monkeys", "result": "80.88 ± 11.60", "unit": "%"},
      {"measurement": "administered radioactivity recovered in excreta", "setting": "Human [14C] ADME study; 240‐h sampling period, mean ± SD", "result": "93.68 ± 1.63", "unit": "%"},
      {"measurement": "administered dose recovered in urine", "setting": "Human [14C] ADME study; human, 150 mg oral solution", "result": 4.56, "unit": "%"},
      {"measurement": "total radioactivity recovered in feces", "setting": "Human [14C] ADME study; human, 150 mg oral solution", "result": "89.12% and 89.12 ± 1.16%"},
      {"measurement": "Cmax", "setting": "Human [14C] ADME study; male, human, plasma, po, 150 mg", "result": 343, "unit": "ng/mL"},
      {"measurement": "administered radioactivity eliminated", "setting": "Human [14C] ADME study; within the first 48 h post dose", "result": "19.28 ± 9.01", "unit": "%"},
      {"measurement": "AUC", "setting": "DDI perpetrator study", "result": 11400, "unit": "ng·h/mL"},
      {"measurement": "Cmax at 10 study day", "setting": "DDI perpetrator study", "result": 895, "unit": "ng/mL"},
      {"measurement": "Tmax at 10 study day", "setting": "DDI perpetrator study", "result": 4, "unit": "h"},
      {"measurement": "half-life at 10 study day", "setting": "DDI perpetrator study", "result": 12.2, "unit": "h"},
      {"measurement": "clinical inhibition of CYP2C8", "setting": "CYP2C8 [5]", "result": "strong inhibitor"},
      {"measurement": "adverse effects in 28‐day toxicology study", "setting": "[6]", "result": "No adverse effects"},
      {"measurement": "adverse effects in 28‐day toxicology study", "setting": "28-day toxicology study", "result": "No adverse effects"}
    ]}
  ]
}
